Compound activity (PubChem BioAssay)
TNAP inh noacc: TNAP (human) inhibition, acceptor-free conditions | purified TNAP, CDP-star luminescence, 30 min | inhibition, % at 20 µM | 200,000 compounds, 0.26% hits;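 active means tissue-nonspecific alkaline phosphatase inhibition above about 50% at 20 µM in the single-dose screen, limit read from the data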;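 further: 0% = DMSO negative control and 100% = EDTA positive control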
ABCB6 inh 2: blocks the human ABCB6 transporter; fluorescence ratio to DMSO, % at 10 µM; 360,000 compounds, 0.19% hits; Q9NP58; K562-ABCB6 porphyrin accumulation, flow cytometry, 1 h; hits give low values; AID 602162;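 active means fluorescence ratio to DMSO below 75%, the collection mean minus 3 SD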;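 further: signal is porphyrin accumulated inside mitochondria; 100% equals median channel fluorescence of DMSO control wells; lower ratio means ABCB6 inhibition with less porphyrin fluorescence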
CHT allo act: allosterically activates the human high affinity choline transporter; Q9GZV3; CHT-expressing cells, membrane potential dye, choline EC20; hits give high values; LV-AA mutant CHT in HEK293 cells; B-score at 10 µM; 310,000 compounds, 0.49% hits; AID 488977;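 active means initial fluorescence not abnormally high and integrated response B-score, plate-corrected, over 3 SD above library mean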
Target sequence (Q9GZV3 whole entry, looked up): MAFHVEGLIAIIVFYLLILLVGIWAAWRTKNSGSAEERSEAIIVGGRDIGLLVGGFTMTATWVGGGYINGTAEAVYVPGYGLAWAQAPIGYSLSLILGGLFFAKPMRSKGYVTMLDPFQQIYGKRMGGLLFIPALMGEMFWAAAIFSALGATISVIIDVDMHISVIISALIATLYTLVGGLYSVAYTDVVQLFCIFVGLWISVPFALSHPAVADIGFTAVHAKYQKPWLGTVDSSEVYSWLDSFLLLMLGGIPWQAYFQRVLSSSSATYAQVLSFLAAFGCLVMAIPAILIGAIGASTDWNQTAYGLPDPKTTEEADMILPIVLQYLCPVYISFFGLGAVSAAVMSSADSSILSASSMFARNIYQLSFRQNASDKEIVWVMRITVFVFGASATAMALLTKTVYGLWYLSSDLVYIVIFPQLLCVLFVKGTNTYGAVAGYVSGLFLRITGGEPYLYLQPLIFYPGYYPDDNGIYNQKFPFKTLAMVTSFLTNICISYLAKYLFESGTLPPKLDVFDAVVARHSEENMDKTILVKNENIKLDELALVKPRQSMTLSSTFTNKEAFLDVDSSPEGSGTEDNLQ
TNAP act hi DEA: activators of human TNAP at high phosphate acceptor concentration; purified TNAP, CDP-star luminescence, 1 M DEA, 30 min; hits give high values; 0 = EDTA background, 1 = DMSO-only activity; activation factor at 20 µM; 200,000 tested, under 10 active; AID 1136; P05186;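 active means activation factor at least 2 at 20 µM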
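system = human TNAP | amount = enzyme diluted 1/800 final | reagent = 100 µM CDP-star substrate | signal = luminescent substrate turnover signal | dosing = one dose, 20 µM | benchmarks = EDTA negative control, DMSO positive control | measure = activation factor | timing = 30 min reaction, room temperature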
TNAP inh hi DEA: TNAP (human) inhibition, high acceptor; P05186; purified TNAP, CDP-star luminescence, 1 M DEA; inhibition, % at 20 µM; 200,000 compounds, 0.03% hits; AID 1135;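 active means over 50% inhibition of tissue-nonspecific alkaline phosphatase at 20 µM in the single-dose screen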;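 further: plate controls were DMSO wells for no effect and EDTA-quenched wells as full inhibition for full effect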
CHT block: inhibits the human high affinity choline transporter; Q9GZV3; CHT-expressing cells, membrane potential dye, choline response; hits give low values; B-score at 10 µM; 310,000 compounds, 0.86% hits; AID 488975;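 active means B-score over 3 SD under the library average, and starting fluorescence ratio not unusually high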;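 further: choline stimulus applied at its EC90 after an EC20 pre-addition; B-score computed on integrated fluorescence ratio after choline addition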
CHT inh conf: human CHT inhibition, confirmatory screen | CHT activity remaining % of control (hits give low values), % at 10 µM | AID 493221 | 2,400 compounds, 70% hits | shares compounds with CHT block | CHT-expressing cells, choline membrane potential dye; LV-to-AA substituted CHT, HEK293 cells;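 active means choline transporter activity left, mean of duplicates at 10 µM, below buffer-only control mean minus 3 SD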;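 further: depolarization triggered by choline at its EC90 following an EC20 pre-addition; 0% = hemicholinium-3 full block and 100% = buffer-only control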
HEK293 CHT ctr: counter-screen for CHT inhibitors: effect in parental HEK293 cells | shares compounds with CHT block | membrane potential dye, choline response; active = decrease or increase beyond buffer ±3SD | membrane potential ratio readout (active if shifted either direction beyond buffer ±3SD; no single direction) at 10 µM | 2,400 compounds, 4% hits;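 further: parental cells lack the transporter so any hit is non-specific; ratio is peak minus trough fluorescence over baseline after EC90 choline challenge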
Numbers without * were called inactive; i = inactive; . = no result given. The list is not random: actives were taken first. Their share in the collection is about 1.4%.

SMILES	TNAP inh noacc	ABCB6 inh 2	CHT allo act	TNAP act hi DEA	TNAP inh hi DEA	CHT block	others
CCC(C)(O)C(=O)OC1C(=O)OC2CC3C(C)=CC(O)C(O)C3(C)C3C4(O)OCC23C1C(C)C4O (configuration not stated)	.	97	.	.	.	.
Oc1ccc(C[C@H]2NCCc3cc(O)c(O)cc32)cc1O	.	96	i	.	.	-6.5*	CHT inh conf=28%*;HEK293 CHT ctr=i
O=C(N/N=C/c1c(O)n(CCC2=CCCCC2)c(=O)[nH]c1=O)c1ccccc1	67*	104	i	1	-2	i
CN(C)c1ccc(/C=C/C=C2/C(=O)NC(=O)N(c3ccccc3)C2=O)cc1	54*	237	.	0.5	51*	.
C[C@]12CCC(=O)C[C@H]1CC[C@@H]1[C@@H]2CC[C@]2(C)[C@@H](O)CC[C@@H]12	.	.	i	.	.	-5.3*
Cc1ccc(CN2Cc3ccc(Br)cc3-n3nncc3C2)cc1	.	95	.	.	.	.
Cc1ccc(-c2cc(-c3ccc(C)cc3)[n+](-c3ccc(C(=O)O)cc3)c(-c3ccc(C)cc3)c2)cc1	.	102	i	.	.	i
CCC(C)/C=C(C)/C=C/C1=CC2=C(Cl)C(=O)C(C)(OC(C)=O)C(=O)C2=CO1 (configuration not stated)	13	100	i	1	3	-8.4*	CHT inh conf=24%*;HEK293 CHT ctr=i
CC(=O)c1cn(Cc2ccc(F)cc2)c2ccccc12	.	97	i	.	.	i
Cc1ccccc1-[n+]1c(-c2ccccc2)cc(-c2ccccc2)cc1-c1ccccc1	.	92	7.5*	.	.	i
Brc1ccc(-[n+]2c(-c3ccccc3)cc(-c3ccccc3)cc2-c2ccccc2)cc1	.	92	12*	.	.	i
CCN(CC)c1nc2c(C)cccn2c(=O)c1C=C1C(=O)NC(=O)NC1=O	-1	38*	i	1	4	i
Cc1cccc(NP(=O)(Oc2ccccc2)Oc2ccccc2)c1C	.	100	i	.	.	i
O=C(COc1ccc(Cl)cc1)N1CCN(Cc2ccc([N+](=O)[O-])cc2)CC1	-11	101	i	1	-1	-5.1*	CHT inh conf=i;HEK293 CHT ctr=i
CCN(CCCl)c1cc(CN(C)C)cc(NC(=O)c2ccc(C(=O)Nc3cc(CN(C)C)cc(N(CC)CCCl)c3)cc2)c1	.	107	.	.	.	.
CN1C(=O)c2ccccc2NC(=O)C1Cc1ccccc1 (configuration not stated)	62*	103	i	1	-2	i
COc1cc(C(=S)N2CCOCC2)cc(OC)c1OC(=O)Cc1ccccc1	-8	99	i	1	0	-5.1*
Cc1ccc(C[n+]2c(-c3ccc(C)cc3)cc(-c3ccc(C)cc3)cc2-c2ccc(C)cc2)cc1	.	88	8.7*	.	.	i
COc1ccc2[nH]cc(CCN)c2c1	-2	103	i	1	3	i
Oc1ccc(O)c2c1C1(Cl)C(Cl)=C(Cl)C2(Cl)C1(Cl)Cl	.	103	.	.	.	.
Cc1c(CCC(=O)N2C[C@H]3C[C@@H](C2)c2cccc(=O)n2C3)c(=O)oc2c(C)c(O)ccc12	.	101	.	.	.	.
CN1C(=O)C(Cc2ccccc2)C(=O)N(C)C1=O	.	98	.	.	.	.
CC[C@H](C)/C=C(C)/C=C/C1=CC2=C(Cl)C(=O)[C@@](C)(OC(C)=O)C(=O)C2=CO1	.	101	i	.	.	i
Cc1ccc2c(c1)C1CN(C)CCC1N2C(=O)c1cccnc1Cl (configuration not stated)	.	102	i	.	.	i
CN1C(=O)C(=Cc2ccc(Sc3ccccc3)o2)C(=O)N(C)C1=S	.	11*	i	.	.	i
